Experimental data gathered from unrelated publications.
Compare with care: the assays were run in different laboratories.
Target: Calcium/calmodulin-dependent protein kinase type II subunit delta (CAMK2D, Homo sapiens, UniProt Q13557)

CNC(=O)c1cc(Oc2ccc(NC(=O)Nc3ccc(Cl)c(C(F)(F)F)c3)cc2)ccn1  inhibition (enzyme activity, inhibitor; 10 µM): 79%
O=C(NS(=O)(=O)c1ccc(NCC2CCOCC2)c([N+](=O)[O-])c1)c1ccc(N2CCN(Cc3ccc(C(F)(F)F)cc3-c3ccc(Cl)cc3)CC2)cc1Oc1cnc2[nH]ccc2c1  remaining binding (cell-free assay, competition with immobilised ligand; 1 µM): 100%
Cc1ccc(-n2nc(C(C)(C)C)cc2NC(=O)Nc2ccc(OCCN3CCOCC3)c3ccccc23)cc1  inhibition (enzyme activity, inhibitor; 10 µM): 22%
CCN1CCN(Cc2ccc(NC(=O)c3ccc(C)c(Oc4ccnc5[nH]ccc45)c3)cc2C(F)(F)F)CC1  inhibition (target engagement in cells, inhibitor, chemoproteomics; Huh-7; 1 µM): -12%
Cc1cnc(NC2CCOCC2)nc1-n1cnc(C(=O)NC(CN)c2cc(F)cc(Cl)c2)c1 (stereo not drawn)  remaining activity (enzyme activity, inhibitor, radiometric; 1 µM): 91%
CC(C)(C)c1nc(-c2cccc(NS(=O)(=O)c3c(F)cccc3F)c2F)c(-c2ccnc(N)n2)s1  remaining activity (enzyme activity, inhibitor, radiometric; 1 µM): 97%
Cc1ccc(C(=O)NCc2ccsc2)cc1C#Cc1cn(C(C)C)c2ncnc(N)c12  activity vs control (enzyme activity, inhibitor; 1 µM): 102%
O=C1Nc2ccc(Cl)cc2C1=Cc1cc(Cl)c(O)c(Cl)c1  remaining signal (cell-free assay; 0.5 µM): 80.2%
O=C(O)[C@@H]1[C@@H](Cn2nnc3ccccc3c2=O)CC[C@H]1C(=O)c1ccc(OCCC2CCOCC2)cc1  remaining binding (cell-free assay, competition with immobilised ligand; 1 µM): 100%
COc1cccc2c(NCc3ccccc3)nc(-n3c(N)nc4ccccc43)nc12  inhibition (target engagement in cells, inhibitor, chemoproteomics; 20 mM): -14.3%
Cc1ccc(Nc2nccc(N(C)c3ccc4c(C)n(C)nc4c3)n2)cc1S(N)(=O)=O  inhibition (enzyme activity, inhibitor; 0.3 µM): 63%
Nc1c(C(=O)NCc2ccc(C(=O)NCCCC3CCCCC3)cc2)cnn1-c1ccccc1  remaining binding (cell-free assay, competition with immobilised ligand; 0.1 µM): 100%
COc1cc2ncnc(Nc3ccc(Oc4ccccc4)cc3C)c2cc1OC  inhibition (enzyme activity, inhibitor; 1 µM): 4%
O=C1NC(c2ccccn2)Sc2ccccc21 (stereo not drawn)  remaining binding (cell-free assay, competition with immobilised ligand; 1 µM): 75%
CC(C)(O)[C@H]1CC[C@H](Nc2ccc3ncc(-c4cccc(C(F)(F)F)c4)n3n2)CC1  remaining activity (enzyme activity, inhibitor; 1 µM): 81.8%
O=C1NC(=O)c2cc(Nc3ccc(F)cc3)c(Nc3ccc(F)cc3)cc21  remaining signal (cell-free assay; 0.5 µM): 97.9%
O=C(Nc1cnn(-c2csc(C(=O)NC3COC3)c2)c1)Nc1ccccc1Cl  remaining activity (enzyme activity, inhibitor; 5 µM): 103%
CC(=O)N1CCC(c2ccc(C(=O)NC(=N)N)cc2C(F)(F)F)CC1  remaining binding (cell-free assay, competition with immobilised ligand; 1 µM): 100%
